From article PMC4277207 (ChemMedChem, 2014) come the findings set out here.

SMILES strings stand for the structures. Entries after “also recorded” stand apart in the source; their conditions may differ. Like-named read-outs stand apart in the source and are kept apart here.

Broadly, the IC50 is the concentration needed to halve the response being measured.

Series [1] deals with D2-like receptor (D2, D3, and D4). Kind of series: [3H]spiperone binding assay, rat striatal. The following applies: ratio of Ki values, rat brain preparation. The method, boiled down: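 The D2-like assay used [3H]spiperone at 0.2 nM on caudate-putamen membranes at 1.5 mg o.w.w./mL, in agonist-optimised Tris-HCl/KCl/MgCl2/CaCl2 buffer at pH 7.4. Nonspecific binding was set with 1 μM (+)-butaclamol, and KD was 0.4 nM. For two-site curves, the high-affinity Ki is reported. […] Values are means of 3–6 determinations.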

Series [2] addresses human D3 receptor (Homo sapiens, UniProt P35462). The class given is cell-based. The following applies: hD3-transfected CHOp cells, mitogenesis; for IC50: read-out: Agonist activity: IC50, mean ± SEM of 3–6 determinations.
For series [3], the system named is D1-like receptor (D1 and D5). Kind of series: [3H]SCH 23390 binding assay, rat striatal membranes. The following applies: ratio of Ki values, rat brain preparation.
Series [4] is classed as in vitro ADME.

Sequence of human D3 receptor (P35462 whole entry): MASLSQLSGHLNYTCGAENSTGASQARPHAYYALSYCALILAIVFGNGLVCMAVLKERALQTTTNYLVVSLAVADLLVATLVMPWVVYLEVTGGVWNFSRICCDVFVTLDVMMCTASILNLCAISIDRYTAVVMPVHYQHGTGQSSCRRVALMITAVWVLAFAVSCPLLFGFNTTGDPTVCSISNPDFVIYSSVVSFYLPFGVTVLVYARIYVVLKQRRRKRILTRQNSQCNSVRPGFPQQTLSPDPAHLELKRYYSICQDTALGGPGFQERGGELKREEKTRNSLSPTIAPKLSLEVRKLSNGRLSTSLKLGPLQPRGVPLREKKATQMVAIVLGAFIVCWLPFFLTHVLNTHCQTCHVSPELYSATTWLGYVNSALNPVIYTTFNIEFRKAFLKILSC

As for `CCCN(CC[C@]1(O)C[C@@H](NS(=O)(=O)c2ccc(F)cc2)C1)[C@H]1CCc2nc(N)sc2C1` (relative stereo) [Compound 33, N-(cis-3-(2-(((S)-2-Amino-4,5,6,7-tetrahydrobenzo[d]thiazol-6-yl)(propyl)amino)-ethyl)-3-hydroxycyclobutyl)-4-fluorobenzenesulfonamide], the “Selectivity D2-like/D3” value in series [1] amounted to 414. Besides, in series [2], the “% of Stimulation compared to Quinpirole as the standard agonist” value (shortened to “% of Stimulation compared to Quinpirole”) is 100%, the “functional activity at the human D3 receptor (agonist character)” value (“functional activity” for short) is recorded as “full D3 agonists” and the IC50 is 17 ± 4.4 nM. In series [3], the “Selectivity D1-like/D3” value is recorded as 53,684.
For `CCCN(CCC1(O)CC(NS(=O)(=O)c2ccc(F)c(Cl)c2)C1)[C@H]1CCc2nc(N)sc2C1` (stereo in doubt) [Compound 34, N-(cis-3-(2-(((S)-2-Amino-4,5,6,7-tetrahydrobenzo[d]thiazol-6-yl)(propyl)amino)-ethyl)-3-hydroxycyclobutyl)-3-chloro-4-fluorobenzenesulfonamide], in that order: 1,052, 100%, “full D3 agonists”, 26 ± 4.1 nM and 18,217.
For `CCCN(CCC1(O)CC(NC(=O)c2ccc(F)c(Cl)c2)C1)[C@H]1CCc2nc(N)sc2C1` (stereo in doubt) [Compound 18, N-(cis-3-(2-(((S)-2-amino-4,5,6,7-tetrahydrobenzo[d]thiazol-6-yl)(propyl)amino)-ethyl)-3-hydroxycyclobutyl)-3-chloro-4-fluorobenzamide], in that order: 16,272, 100%, “full D3 agonists”, 2 ± 0.34 nM and 65,581.
For `CCCN(CCC1(O)CC(NC(=O)c2ccccc2F)C1)[C@H]1CCc2nc(N)sc2C1` (stereo in doubt) [Compound 15, N-(cis-3-(2-(((S)-2-amino-4,5,6,7-tetrahydrobenzo[d]thiazol-6-yl)(propyl)amino)-ethyl)-3-hydroxycyclobutyl)-2-fluorobenzamide], in that order: 36,956, 100%, “full D3 agonists”, 2 ± 0.49 nM and 116,521.
On to `CCCN(CC[C@]1(O)C[C@@H](NC(=O)c2cccc(OC)c2)C1)[C@H]1CCc2nc(N)sc2C1` (relative stereo) [Compound 21, N-(cis-3-(2-(((S)-2-Amino-4,5,6,7-tetrahydrobenzo[d]thiazol-6-yl)(propyl)amino)-ethyl)-3-hydroxycyclobutyl)-3-methoxybenzamide], for which the “Selectivity D2-like/D3” value in series [1] was 12,836. For the same molecule, the “t1/2 in human liver microsomes” value in series [4] is over 1 h. Also, the “Percentage remaining of compounds in human liver microsomes” value was 100% in series [4] (0 h); 99.7% in series [4] (5 min); 98.5% in series [4] (10 min); 92.5% in series [4] (0.25 h); 83.0% in series [4] (0.5 h); 74.1% in series [4] (1 h). Further, the “% of Stimulation compared to Quinpirole” value in series [2] is on record as 100%. Moreover, in series [2], the “functional activity” value was “full D3 agonists”. Further, in series [2], the IC50 is 18 ± 2.7 nM. Further, in series [3], the “Selectivity D1-like/D3” value was 84,474.
On to `CCCN(CC[C@]1(O)C[C@@H](NC(=O)c2cccc(-c3noc(C)n3)c2)C1)[C@H]1CCc2nc(N)sc2C1` (relative stereo) [Compound 23, N-(cis-3-(2-(((S)-2-amino-4,5,6,7-tetrahydrobenzo[d]thiazol-6-yl)(propyl)amino)-ethyl)-3-hydroxycyclobutyl)-3-(5-methyl-1,2,4-oxadiazol-3-yl)benzamide], for which the “Selectivity D2-like/D3” value in series [1] is 29,800. The “t1/2 in human liver microsomes” value in series [4] is over 1 h. The “Percentage remaining of compounds in human liver microsomes” value in series [4] (0 h) stood at 100%; in series [4] (5 min), 96.6%; in series [4] (10 min), 99.2%; in series [4] (0.25 h) it was 99.0%; in series [4] (0.5 h), 90.0%; in series [4] (1 h) it was 65.5%. For the same molecule, in series [2], the “% of Stimulation compared to Quinpirole” value turned out to be 100%. Also, the “functional activity” value in series [2] is given as “full D3 agonists; also recorded: full agonist”. In series [2], the IC50 was 19 ± 1.5 nM. Also, in series [3], the “Selectivity D1-like/D3” value is 28,300.
